Source: ChEMBL document CHEMBL2157861, “Discovery of 4-morpholino-pyrimidin-6-one and 4-morpholino-pyrimidin-2-one-containing Phosphoinositide 3-kinase (PI3K) p110β isoform inhibitors through structure-based fragment optimisation” (Bioorg Med Chem Lett, 2012)
Converted amounts (≈) assume the structure as drawn.

Assays:
[1] = molecular target: Phosphatidylinositol 4,5-bisphosphate 3-kinase catalytic subunit beta isoform (Homo sapiens, UniProt P42338); assay: Inhibition of human recombinant His6-tagged PI3K p110beta expressed in baculovirus using DiC8-PI(4,5)P2 as substrate after 20 mins by AlphaScreen assay
How it was run: (§1)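 Values are the mean of at least two experiments. Experimental error was within 20% of the value.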

[2] = Lipophilicity, log D of the compound by HPLC analysis at pH 7.4; type: physicochemical; conditions: buffer
How it was run: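 LogD was determined experimentally at pH 7.4 by an HPLC method.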

[3] = molecular target: Phosphatidylinositol 4,5-bisphosphate 3-kinase catalytic subunit alpha isoform (Homo sapiens, UniProt P42336); assay: Inhibition of human recombinant His6-tagged PI3K p110alpha expressed in baculovirus using DiC8-PI(4,5)P2 as substrate after 20 mins by AlphaScreen assay; how it was run: as §1
[4] = Half life in human liver microsomes after 30 mins; type: ADME, Microsome
How it was run: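 Half-life was measured after a 30 min incubation with human liver microsomes at 0.5 mg/mL.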

Liver microsomes = assay: Drug metabolism in human liver microsomes assessed as reactive glutathione adduct formation ratio after 30 mins relative to clozapine; type: ADME, Microsome; conditions: 0.5 h
How it was run: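 Human liver microsomes at 1 mg/mL were incubated for 30 min in the presence of glutathione. The read-out was the ratio of reactive metabolite formation.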

[5] = molecular target: Phosphatidylinositol 4,5-bisphosphate 3-kinase catalytic subunit gamma isoform (Homo sapiens, UniProt P48736); assay: Inhibition of PI3K p110gamma
[6] = Solubility of the compound in DMSO/HBSS at pH 7.4; type: physicochemical
How it was run: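 Solubility was measured from DMSO into HBSS at pH 7.4.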

[7] = molecular target: T1, Phosphatidylinositol 4,5-bisphosphate 3-kinase catalytic subunit delta isoform (Homo sapiens, UniProt O00329); assay: Inhibition of PI3K p110delta
T1 sequence (O00329 whole entry): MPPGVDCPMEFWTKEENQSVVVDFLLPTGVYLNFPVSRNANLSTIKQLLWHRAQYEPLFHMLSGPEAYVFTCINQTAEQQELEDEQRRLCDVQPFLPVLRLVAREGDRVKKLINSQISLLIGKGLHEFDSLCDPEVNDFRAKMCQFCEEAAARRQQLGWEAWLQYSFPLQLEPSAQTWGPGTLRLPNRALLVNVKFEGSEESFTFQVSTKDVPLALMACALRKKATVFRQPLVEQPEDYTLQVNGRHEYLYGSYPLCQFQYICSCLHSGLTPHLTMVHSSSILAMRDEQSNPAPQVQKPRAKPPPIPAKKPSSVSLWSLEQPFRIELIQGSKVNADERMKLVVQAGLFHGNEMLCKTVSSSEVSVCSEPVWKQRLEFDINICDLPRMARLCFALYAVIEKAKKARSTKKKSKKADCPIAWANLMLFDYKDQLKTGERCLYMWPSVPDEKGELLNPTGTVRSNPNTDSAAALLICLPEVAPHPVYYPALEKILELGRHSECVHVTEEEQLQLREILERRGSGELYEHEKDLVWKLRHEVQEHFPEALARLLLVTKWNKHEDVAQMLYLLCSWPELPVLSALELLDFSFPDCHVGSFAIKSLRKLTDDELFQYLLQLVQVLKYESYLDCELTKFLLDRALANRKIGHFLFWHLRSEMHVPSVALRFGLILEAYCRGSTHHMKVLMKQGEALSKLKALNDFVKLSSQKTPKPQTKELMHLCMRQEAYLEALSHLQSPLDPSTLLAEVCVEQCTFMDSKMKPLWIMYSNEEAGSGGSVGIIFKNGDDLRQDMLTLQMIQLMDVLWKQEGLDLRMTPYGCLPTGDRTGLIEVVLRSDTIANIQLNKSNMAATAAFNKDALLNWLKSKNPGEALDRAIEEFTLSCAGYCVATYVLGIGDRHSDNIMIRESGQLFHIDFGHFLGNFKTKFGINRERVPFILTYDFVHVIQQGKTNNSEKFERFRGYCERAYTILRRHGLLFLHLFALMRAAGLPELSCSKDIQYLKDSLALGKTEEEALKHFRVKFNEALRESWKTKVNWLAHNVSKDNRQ

Sequence of Phosphatidylinositol 4,5-bisphosphate 3-kinase catalytic subunit alpha isoform (P42336 whole entry, canonical isoform): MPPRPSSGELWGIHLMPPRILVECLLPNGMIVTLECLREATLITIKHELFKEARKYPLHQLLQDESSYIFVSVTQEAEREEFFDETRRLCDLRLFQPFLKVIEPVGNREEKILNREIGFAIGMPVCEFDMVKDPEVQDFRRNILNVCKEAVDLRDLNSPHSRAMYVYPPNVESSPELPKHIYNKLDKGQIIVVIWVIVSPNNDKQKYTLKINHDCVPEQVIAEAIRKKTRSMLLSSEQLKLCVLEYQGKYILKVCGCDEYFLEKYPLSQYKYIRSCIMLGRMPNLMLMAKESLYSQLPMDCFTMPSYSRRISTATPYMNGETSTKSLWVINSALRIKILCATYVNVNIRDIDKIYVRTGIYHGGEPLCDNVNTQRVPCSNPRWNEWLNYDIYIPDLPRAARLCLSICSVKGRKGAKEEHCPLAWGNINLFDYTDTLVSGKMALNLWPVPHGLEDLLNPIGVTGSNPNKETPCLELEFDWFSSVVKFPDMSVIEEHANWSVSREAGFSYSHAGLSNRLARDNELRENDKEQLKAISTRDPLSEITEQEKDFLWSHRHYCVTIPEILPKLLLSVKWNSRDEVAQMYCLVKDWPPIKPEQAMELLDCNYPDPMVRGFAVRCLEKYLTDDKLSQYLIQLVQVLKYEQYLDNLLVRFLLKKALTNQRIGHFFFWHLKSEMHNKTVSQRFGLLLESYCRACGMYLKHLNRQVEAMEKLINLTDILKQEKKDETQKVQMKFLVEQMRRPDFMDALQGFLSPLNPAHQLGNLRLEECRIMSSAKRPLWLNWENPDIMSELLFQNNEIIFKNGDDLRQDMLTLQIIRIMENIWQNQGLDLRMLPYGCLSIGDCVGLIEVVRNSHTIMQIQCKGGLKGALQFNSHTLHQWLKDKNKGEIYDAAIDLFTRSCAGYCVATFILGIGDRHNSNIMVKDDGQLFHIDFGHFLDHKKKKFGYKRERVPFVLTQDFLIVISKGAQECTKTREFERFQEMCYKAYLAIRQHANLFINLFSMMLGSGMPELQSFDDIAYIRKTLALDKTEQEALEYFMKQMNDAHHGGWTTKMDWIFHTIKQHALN
Sequence of Phosphatidylinositol 4,5-bisphosphate 3-kinase catalytic subunit beta isoform (P42338 whole entry, canonical isoform): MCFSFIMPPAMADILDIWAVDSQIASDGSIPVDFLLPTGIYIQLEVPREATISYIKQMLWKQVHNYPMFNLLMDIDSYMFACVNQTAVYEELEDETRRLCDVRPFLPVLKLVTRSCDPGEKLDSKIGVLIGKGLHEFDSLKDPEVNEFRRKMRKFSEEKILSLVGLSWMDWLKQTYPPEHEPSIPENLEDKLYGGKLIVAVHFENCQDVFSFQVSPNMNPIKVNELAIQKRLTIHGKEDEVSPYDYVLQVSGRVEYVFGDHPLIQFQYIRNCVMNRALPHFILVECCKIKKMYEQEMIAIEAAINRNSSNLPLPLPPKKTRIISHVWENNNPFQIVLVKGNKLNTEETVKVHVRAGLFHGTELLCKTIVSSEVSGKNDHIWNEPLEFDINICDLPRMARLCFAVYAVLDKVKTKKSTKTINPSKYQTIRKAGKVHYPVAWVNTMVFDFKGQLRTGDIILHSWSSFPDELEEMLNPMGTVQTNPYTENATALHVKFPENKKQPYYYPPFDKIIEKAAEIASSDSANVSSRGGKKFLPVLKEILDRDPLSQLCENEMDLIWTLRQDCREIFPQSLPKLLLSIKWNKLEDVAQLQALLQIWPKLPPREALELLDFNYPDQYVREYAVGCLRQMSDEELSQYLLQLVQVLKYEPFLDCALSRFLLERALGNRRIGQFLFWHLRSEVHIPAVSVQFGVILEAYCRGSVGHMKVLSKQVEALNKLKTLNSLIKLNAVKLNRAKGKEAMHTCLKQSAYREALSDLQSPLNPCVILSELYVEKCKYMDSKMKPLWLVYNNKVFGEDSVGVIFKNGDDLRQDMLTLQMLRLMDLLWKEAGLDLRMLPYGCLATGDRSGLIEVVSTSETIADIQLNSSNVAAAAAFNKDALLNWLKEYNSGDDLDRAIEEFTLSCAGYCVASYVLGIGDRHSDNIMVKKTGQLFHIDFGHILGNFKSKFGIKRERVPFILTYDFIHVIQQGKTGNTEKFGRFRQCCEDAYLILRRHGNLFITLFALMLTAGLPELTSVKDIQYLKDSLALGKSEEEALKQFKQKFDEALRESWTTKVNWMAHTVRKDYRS
Sequence of Phosphatidylinositol 4,5-bisphosphate 3-kinase catalytic subunit gamma isoform (P48736 whole entry, canonical isoform): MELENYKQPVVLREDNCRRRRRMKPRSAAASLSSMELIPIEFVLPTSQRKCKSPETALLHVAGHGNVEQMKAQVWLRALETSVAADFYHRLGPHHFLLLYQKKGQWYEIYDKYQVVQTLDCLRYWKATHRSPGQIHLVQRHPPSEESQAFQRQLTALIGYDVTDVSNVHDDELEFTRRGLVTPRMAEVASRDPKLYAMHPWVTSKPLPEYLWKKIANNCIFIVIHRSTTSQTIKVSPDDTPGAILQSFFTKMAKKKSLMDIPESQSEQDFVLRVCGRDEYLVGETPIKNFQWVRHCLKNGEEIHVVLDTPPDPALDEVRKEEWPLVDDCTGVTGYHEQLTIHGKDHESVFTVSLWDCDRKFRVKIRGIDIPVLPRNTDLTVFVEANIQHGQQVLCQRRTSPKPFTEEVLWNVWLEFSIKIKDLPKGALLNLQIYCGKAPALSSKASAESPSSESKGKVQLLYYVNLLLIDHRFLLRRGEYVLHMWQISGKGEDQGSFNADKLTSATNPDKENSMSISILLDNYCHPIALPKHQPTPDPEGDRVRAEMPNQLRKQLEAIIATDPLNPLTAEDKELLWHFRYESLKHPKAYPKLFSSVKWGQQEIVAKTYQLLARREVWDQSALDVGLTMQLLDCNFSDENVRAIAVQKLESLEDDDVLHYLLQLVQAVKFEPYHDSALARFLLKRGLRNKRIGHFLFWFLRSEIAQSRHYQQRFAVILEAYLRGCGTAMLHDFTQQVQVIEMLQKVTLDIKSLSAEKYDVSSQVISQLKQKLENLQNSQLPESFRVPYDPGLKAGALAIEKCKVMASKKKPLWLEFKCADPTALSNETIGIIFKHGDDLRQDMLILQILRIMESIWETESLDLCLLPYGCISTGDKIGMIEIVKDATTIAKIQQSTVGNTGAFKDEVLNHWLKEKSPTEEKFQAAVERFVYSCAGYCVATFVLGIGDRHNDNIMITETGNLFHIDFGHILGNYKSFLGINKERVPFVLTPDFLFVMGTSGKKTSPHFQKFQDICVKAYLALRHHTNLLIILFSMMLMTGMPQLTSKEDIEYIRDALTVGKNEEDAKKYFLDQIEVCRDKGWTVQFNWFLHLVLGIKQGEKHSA

SMILES	IC50 [1]	IC50 [3]	further results
Cc1cc(N2CCOCC2)nc(NCc2ccccc2)n1	130 µM		
Cc1cc(C(C)Nc2ccccc2)c2nc(N3CCOCC3)cc(=O)n2c1 (stereo not given)		5.7 µM	logD [2]: 3.6
NC(=O)c1cc(N2CCOCC2)nc(NCc2ccccc2)n1	2.5 µM		
CNC(=O)c1cc(N2CCOCC2)nc(NCc2ccccc2)n1	23 µM		
CN(C)C(=O)c1cc(N2CCOCC2)nc(NCc2ccccc2)n1	25 µM		
N#Cc1nc(NCc2ccccc2)cc(N2CCOCC2)n1	1.6 µM	41.4 µM	
NCc1nc(NCc2ccccc2)cc(N2CCOCC2)n1	87 µM	> 83.3 µM	
c1ccc(CNc2cc(N3CCOCC3)ncn2)cc1	36 µM	> 83.3 µM	
COC(=O)c1cc(NCc2ccccc2)nc(N2CCOCC2)c1	32 µM	240 µM	
OCc1cc(NCc2ccccc2)nc(N2CCOCC2)c1	43 µM	119 µM	
C[C@H](Nc1cc(N2CCOCC2)nc(=O)[nH]1)c1cccc2ccccc12	10 µM	52.8 µM	
C[C@@H](Nc1cc(N2CCOCC2)nc(=O)[nH]1)c1cccc2ccccc12	36 µM	146 µM	

More lines, main results first:

IC50 [1]	IC50 [3]	SMILES	further results
1.9 µM	12.2 µM	O=c1cc(N2CCOCC2)nc(NCc2ccccc2)[nH]1	logD [2]: 1.2
29 µM	> 83.3 µM	O=c1nc(N2CCOCC2)cc(NCc2ccccc2)[nH]1	logD [2]: 0.5
63 µM	283 µM	O=c1cc(NCc2ccccc2)nc(N2CCOCC2)[nH]1	logD [2]: 1.1
34 µM	142 µM	O=c1cc(NCc2ccccc2)[nH]c(N2CCOCC2)c1	logD [2]: 1.8
110 µM	> 83.3 µM	Nc1nc(NCc2ccccc2)cc(N2CCOCC2)n1	
0.093 µM	4.3 µM	O=c1cc(N2CCOCC2)nc(NCc2cccc3ccccc23)[nH]1	half-life [4]: 41 min; logD [2]: 2.4; Ratio (Liver microsomes): 0.21; IC50 [5]: 18.5 µM; solubility [6]: 4.5 µM (≈ 1.51 µg/mL); IC50 [7]: 0.14 µM
0.084 µM	3 µM	O=c1cc(N2CCOCC2)nc(NCc2cccc(Cl)c2Cl)[nH]1	
0.47 µM	7.9 µM	O=c1cc(N2CCOCC2)nc(NCc2cccc(Cl)c2)[nH]1	
0.57 µM	4.88 µM	O=c1cc(N2CCOCC2)nc(NCc2ccccc2Cl)[nH]1	
1.4 µM	4.52 µM	O=c1cc(N2CCOCC2)nc(NCc2cc(Cl)ccc2Cl)[nH]1	
1.5 µM	3.38 µM	O=c1cc(N2CCOCC2)nc(NCc2c(Cl)cccc2Cl)[nH]1	
2.6 µM	> 83.3 µM	O=c1nc(N2CCOCC2)cc(NCc2cccc3ccccc23)[nH]1	half-life [4]: > 115 min; logD [2]: 1.5; Ratio (Liver microsomes): 0; solubility [6]: > 100 µM
1.5 µM	100 µM	O=c1nc(N2CCOCC2)cc(NCc2cccc(Cl)c2Cl)[nH]1	
